Assay outcomes (PubChem BioAssay)
MrgX1 antagonist: human MrgX1 receptor antagonism, primary screen | Q96LB2 | MRGX1-HEK293 calcium flux, Fluo-4, BAM8-22 antagonism; hits give low values | B-score at 10 µM | actives 1.3% (n = 310,000);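 active = calcium-response B-score plate-corrected more than 3 library SD below zero, starting fluorescence within 5 deviations, no agonist response on first addition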;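 also: peak minus trough fluorescence over baseline after final BAM8-22 challenge near maximal dose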
Target sequence (Q96LB2 whole entry, looked up): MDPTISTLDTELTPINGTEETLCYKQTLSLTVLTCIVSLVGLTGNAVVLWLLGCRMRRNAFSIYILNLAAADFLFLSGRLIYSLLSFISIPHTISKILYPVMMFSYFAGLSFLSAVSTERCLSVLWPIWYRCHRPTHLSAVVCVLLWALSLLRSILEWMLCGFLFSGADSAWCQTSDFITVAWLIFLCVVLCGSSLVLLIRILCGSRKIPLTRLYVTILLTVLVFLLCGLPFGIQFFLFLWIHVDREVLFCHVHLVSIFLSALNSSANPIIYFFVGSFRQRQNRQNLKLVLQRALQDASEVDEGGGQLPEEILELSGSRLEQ
MrgX1 allo act: human MrgX1 positive allosteric modulation, primary screen; MrgX1-HEK293, Fluo-4 calcium flux, FDSS; hits give high values; B-score at 10 µM; actives 0.63% (n = 310,000);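 active = plate-corrected calcium response at least 3 library SD above typical, normal starting fluorescence, not activating the receptor alone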;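 also: compound read alongside a low EC10 to EC30 dose of BAM8-22 agonist; peak minus trough fluorescence over baseline measured at the second addition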
RGS4 inh: human RGS4 inhibition. P49798. HEK293 M3R/RGS4 inducible, Fluo-4 calcium flux; hits give high values; triggered by carbachol at its EC20. B-score at 10 µM. actives 0.45% (n = 310,000);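 active = B-score, a plate-corrected calcium signal, over three deviations above library mean, with baseline fluorescence within five deviations of library mean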;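 also: RGS4 expression induced by doxycycline in cells with stable M3 receptor; B-score is computed from the integrated fluorescence ratio over baseline after carbachol; higher B-score means a larger calcium signal and so more RGS4 inhibition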
Target sequence (P49798 whole entry, looked up): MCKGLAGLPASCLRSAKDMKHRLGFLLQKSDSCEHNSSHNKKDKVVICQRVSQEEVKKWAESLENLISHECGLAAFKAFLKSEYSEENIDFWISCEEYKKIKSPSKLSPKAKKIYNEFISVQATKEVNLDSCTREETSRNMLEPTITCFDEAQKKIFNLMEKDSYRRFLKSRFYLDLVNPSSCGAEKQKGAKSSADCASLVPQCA
MrgX1 agonist: human MrgX1 receptor agonism, primary screen; Q96LB2; MrgX1-HEK293 cells, Fluo-4 calcium fluorescence, agonist mode; hits give high values; B-score at 10 µM; actives 0.44% (n = 310,000); AID 588627;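 active = calcium response B-score plate-corrected fluorescence ratio at least 3 library SD, with starting fluorescence B-score inside 5 SD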
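Assay system: MrgX1-expressing HEK293 cells / Amount: fifteen thousand cells per well / Doses: test compound in the initial addition of three / Timing: cells plated overnight, dye loaded 0.5 h 37 °C, 0.5 h room temperature / Technique: kinetic calcium dye fluorescence, Fluo-4 NW / Control set: positive and negative controls per plate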
RGS4 act: RGS4 potentiation or activation. AID 463111. actives 0.92% (n = 310,000). HEK293 M3R/inducible RGS4, carbachol calcium flux Fluo4; hits give low values. B-score at 10 µM;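 active = B-score of the integrated calcium signal more than 4 SD below the library mean, with starting fluorescence not abnormally high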;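 also: negative B-score means reduced calcium response which marks RGS4 activation or potentiation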
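Reagent: ECmax carbachol challenge; Test system: M3R-expressing HEK293 line, RGS4 induced by doxycycline; Schedule: overnight RGS4 induction, 30 min dye load 37 °C, 20 min compound RT; Detection: calcium dye Fluo4 fluorescence; Read-out: Agonist-evoked peak-minus-minimum fluorescence over baseline, integrated ratio, B score.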
MrgX1 ant reconf: confirmation of human MrgX1 receptor antagonists | remaining BAM8-22 calcium response % of control (hits give low values), % at 10 µM | MrgX1-HEK293, BAM8-22 calcium flux, Fluo-4; hits give low values | AID 602420 | shares compounds with MrgX1 antagonist | actives 19% (n = 2,300);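 active = remaining agonist calcium response no higher than 100% minus 3 SD of agonist-only control wells, with starting fluorescence near control levels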;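 also: agonist BAM8-22 given at a near maximal EC90 to ECmax level; peak minus minimum fluorescence divided by baseline after agonist addition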
HEK293 Ca flux: counter-screen for MrgX1 antagonists: effect in parental HEK293 cells | fluorescence ratio F(max-min)/F0 at 10 µM | Fluo-4 calcium fluorescence, FDSS | actives 2% (n = 4,000) | shares compounds with MrgX1 antagonist;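 active = duplicate-averaged calcium fluorescence ratio at least three times the standard deviation of buffer wells, a nonspecific response in parental cells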
HEK293 Ca counter: activity in parental HEK293 cells without MrgX1; parental HEK293 calcium flux, Fluo-4 fluorescence ratio; hits give high values; actives 0.4% (n = 4,000); AID 624114; shares compounds with MrgX1 antagonist; fluorescence ratio F(max-min)/F0 at 10 µM;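 active = calcium fluorescence ratio, averaged over duplicates, at least 3 SD of the buffer-well ratio, meaning a nonspecific response in receptor-free cells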;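 also: untransfected parental HEK293 lacking MrgX1 used as counterscreen for MrgX1 allosteric activators; fluorescence change taken during the second addition on a kinetic imager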
HEK293 Ca cntr2: counter-screen for MrgX1 activators: effect in parental HEK293 cells; shares compounds with MrgX1 antagonist; Fluo-4 calcium fluorescence (FDSS); hits give high values; fluorescence ratio F(max-min)/F0 at 10 µM; actives 8.7% (n = 4,000);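 active = calcium fluorescence ratio at least three times the spread of buffer wells, meaning a non-specific response in parental cells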
* marks the source's active call; other numbers are inactive results; i = inactive; / = no result shown. Rows were chosen to be rich in hits. Some 3.5% of all compounds tested hit in one or more screens of this group.

SMILES	MrgX1 antagonist	MrgX1 allo act	RGS4 inh	MrgX1 agonist	RGS4 act	MrgX1 ant reconf	HEK293 Ca flux	HEK293 Ca counter	HEK293 Ca cntr2
COCC(C)NCC(=O)NC(C)CCc1ccccc1 (stereo not given)	i	i	i	i	i	/	/	/	/
CCNc1nc(NCC)n2c(SCC(=O)Nc3ccccc3Cl)nnc2n1	-8.6*	i	i	i	i	i	i	i	i
OC(C#CCCN1CCCCC1)(c1ccccc1)c1ccccc1	i	i	i	i	i	/	/	/	/
COc1ccccc1NC(=O)N1CCCC1C(=O)NCc1ccccc1 (stereo not given)	-5.7*	i	i	i	i	i	i	i	i
Cc1cc2c(C)nc3ccccc3c2o1	-4.7*	i	i	i	i	i	i	i	i
COc1ccc(C)cc1NC(=O)CCN1CC(C)OC(C)C1 (stereo not given)	-5.1*	i	i	i	i	i	i	i	i
Cc1cccc(C)c1NC(=O)CNC(=O)Cn1nc(C)c(C)c(C#N)c1=O	i	i	i	i	i	/	/	/	/
Cc1nc2c(ccc3nc(NC(=O)c4ccc5c(c4)OCCO5)sc32)s1	-10*	i	i	i	i	79%*	i	i	i
CC(C)S(=O)(=O)c1ccc(C(=O)Nc2ccc(F)cc2F)cn1	-5.9*	i	i	i	i	i	i	i	i
CCOc1ccc(CCNC(=O)C2CC(=O)N(c3ccc4c(c3)OCCO4)C2)cc1OCC (stereo not given)	i	i	i	i	i	/	/	/	/
S=C(Nc1cccc2ccccc12)NC1CCCCC1	-5.4*	i	i	i	i	i	i	i	i
OCCC1CN(Cc2ccon2)CCN1Cc1ccc(F)c(F)c1 (stereo not given)	-8.5*	i	i	i	i	i	i	i	i
CC(C)NS(=O)(=O)c1ccc(OCC(=O)Nc2ccc(F)cc2F)cc1	i	i	i	i	i	/	/	/	/
Cc1ccc(-n2ncc3c(N4CCC(C(N)=O)CC4)ncnc32)c(C)c1	-10*	i	i	i	i	i	i	i	i
Cc1cccc(N2C(=O)/C(=C/c3ccccn3)SC2=S)c1	i	i	i	i	i	/	/	/	/
COCCN=c1scc(-c2ccco2)n1/N=C/c1ccc(O)c(O)c1O	i	i	/	i	/	/	/	/	/
CCc1ccccc1N(C(=O)CCC(=O)Nc1cc(C)on1)C(C(=O)NC1CCCC1)c1ccco1 (stereo not given)	i	i	i	i	i	/	/	/	/
CCCSc1ccc(C(=O)Nc2ccc(F)cc2F)cn1	i	i	i	i	i	/	/	/	/
O=C(CSC(=S)N1CCCC1)NCC(=O)Nc1ccccc1Br	i	i	i	i	i	/	/	/	/
Cc1ccsc1-c1nc(CSCC(=O)NCc2ccc3c(c2)OCO3)c(C)o1	-4.8*	i	i	i	i	i	i	i	51*
CCOc1ccccc1N(CC(=O)OC)S(C)(=O)=O	-6.2*	i	i	i	i	i	i	i	i
Cc1nc(Cl)c2c(n1)NC(=O)CO2	i	i	i	i	i	/	/	/	/
Brc1ccc(CNc2cc3c(cc2Br)OCCO3)cc1	-4.5*	i	i	i	i	i	i	i	i
CC(NC(N)=O)C(=O)OCc1ccc(Cl)cc1Cl (stereo not given)	-8.2*	i	i	i	i	i	i	i	i
c1coc(CNc2c3c(nc4ccccc24)CCC3)c1	-5.5*	i	i	i	i	i	i	i	i
SMILES	MrgX1 antagonist	MrgX1 allo act	RGS4 inh	MrgX1 agonist	RGS4 act	MrgX1 ant reconf	HEK293 Ca flux	HEK293 Ca counter	HEK293 Ca cntr2
Cc1ccc(Cn2ncc3c(N4CCN(c5ccc(C)cc5)CC4)ncnc32)cc1	i	i	i	i	i	/	/	/	/
CCn1c(/C=C/c2ccc(O)c(O)c2)nc2ccccc2c1=O	-4.7*	i	i	i	i	i	i	i	i
O=C(c1ccccc1)N1CCN(c2ncnc3sc4c(c23)CCC4)CC1	-5.1*	i	i	i	i	i	i	i	i
COC(=O)c1c(-c2c(Cl)cccc2Cl)noc1NC(=O)NN1CCCCC1	i	i	i	i	i	/	/	/	/
O=C(CNS(=O)(=O)c1cccc2nsnc12)NCc1ccc(Cl)cc1	-7.3*	i	i	i	i	61%*	i	i	i
COc1ccc(N2CC(C(=O)Nc3cccc(S(=O)(=O)N4CCCC4)c3)CC2=O)c(OC)c1 (stereo not given)	-9*	i	i	i	i	i	i	i	i
COc1ccc(C2CC(c3ccccc3)=NN2C(=O)COC(=O)/C=C/c2ccc(O)c(OC)c2)cc1 (stereo not given)	i	i	i	i	i	/	/	/	/
CCOC(=O)C1CCN(c2ncnc3c2cnn3-c2ccccc2)CC1	-5*	i	i	i	i	i	i	i	i
COC(=O)C1=C(CN2CCSCC2)NC(=O)NC1c1cc(C)ccc1C (stereo not given)	-5.6*	i	i	i	i	i	i	i	i
O=c1cc(CSc2ccc(Cl)cc2)nc(N2CCCCC2)[nH]1	-7.1*	i	i	i	i	i	i	i	i
O=C(/C=C/c1ccco1)Nc1ccc2c(c1)OCCO2	i	i	i	i	i	/	/	/	/
COC(=O)c1ccc(-n2ccnc2)cc1	i	i	i	i	i	/	/	/	/
Cc1ccc(Nc2ncccc2C(=O)NCc2cccs2)c(C)c1	i	i	i	i	i	/	/	/	/
